Assay results: ChEMBL document CHEMBL3992530, “Polar aromatic periphery increases agonist potency of spirocyclic free fatty acid receptor (GPR40) agonists inspired by LY2881835” (Eur J Med Chem, 2017)

Columns and labels:
[1] = biological target: T1, Free fatty acid receptor 1 (Homo sapiens, UniProt O14842); experiment: Agonist activity at human GPR40 expressed in CHO cells assessed as increase in intracellular calcium flux at 5 uM by Fluo-8 dye based FLIPR assay relative to GW9508; type: functional, cell-based
[2] = biological target: T1, Free fatty acid receptor 1; experiment: Agonist activity at human GPR40 expressed in CHO cells assessed as increase in intracellular calcium flux by Fluo-8 dye based FLIPR assay; type: functional, cell-based
Outline: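 Stable CHO-GPR40 line (human receptor), seeded at 12,500 cells/well 24 h before assay. Cells were loaded 1 h with Fluo-8 calcium dye and read on FLIPR Tetra. Agonist response was taken as the maximum fluorescence change over baseline. Dose-response testing gave EC50 from fitted concentration-response curves, with GW9508 run alongside as positive control.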

[3] = Half life in Balb/c mouse liver microsomes at 2 uM in presence of NADPH by HPLC-MS analysis; type: ADME, microsome
Outline: (§1)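 Microsomes from pooled (50) perfused livers of male BALB/c mice, 0.42 mg protein/mL, in 100 mM K-phosphate pH 7.4 with MgCl2 3.3 mM, NADPH 3 mM, G6P 5.3 mM and G6PDH 0.67 U/ml. Compound was 2 μM (1.6% solvent) at 37°C, sampled at five points over 40 min in duplicate. Reactions were quenched with acetonitrile and analysed by HPLC-MS/MS. kel came from ln(AUC) vs time, T1/2 = 0.693/kel, and CLint was scaled per mg microsomes.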

[4] = biological target: T2, Free fatty acid receptor 3 (Homo sapiens, UniProt O14843); experiment: Agonist activity at human FFA3 receptor expressed in CHO cells assessed as increase in intracellular calcium flux by Fluo-8 dye based FLIPR assay; type: functional, cell-based
T2 sequence (O14843 whole entry): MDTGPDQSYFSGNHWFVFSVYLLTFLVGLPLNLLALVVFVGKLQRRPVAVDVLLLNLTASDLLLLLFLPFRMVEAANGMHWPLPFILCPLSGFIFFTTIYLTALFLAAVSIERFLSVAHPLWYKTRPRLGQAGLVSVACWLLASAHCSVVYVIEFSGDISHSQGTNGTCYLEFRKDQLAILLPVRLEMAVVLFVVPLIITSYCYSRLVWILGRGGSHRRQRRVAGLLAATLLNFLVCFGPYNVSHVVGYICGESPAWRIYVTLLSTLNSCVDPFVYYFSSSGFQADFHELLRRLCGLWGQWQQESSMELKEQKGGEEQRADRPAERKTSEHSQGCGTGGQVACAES
Outline: (§2)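 Separate CHO lines stably expressing GPR41, GPR43 or GPR120 (from ECACC) were used for specificity screening in the same format as the FFA1 assay. Cells were plated at 12,500/well 24 h ahead, loaded 1 h with Fluo-8 calcium dye, and read on a FLIPR Tetra. Response was taken as the maximum fluorescence change over baseline.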

[5] = biological target: T3, Free fatty acid receptor 4 (Homo sapiens, UniProt Q5NUL3); experiment: Agonist activity at human GPR120 expressed in CHO cells assessed as increase in intracellular calcium flux by Fluo-8 dye based FLIPR assay; type: functional, cell-based; outline: as §2
T3 sequence (Q5NUL3 whole entry): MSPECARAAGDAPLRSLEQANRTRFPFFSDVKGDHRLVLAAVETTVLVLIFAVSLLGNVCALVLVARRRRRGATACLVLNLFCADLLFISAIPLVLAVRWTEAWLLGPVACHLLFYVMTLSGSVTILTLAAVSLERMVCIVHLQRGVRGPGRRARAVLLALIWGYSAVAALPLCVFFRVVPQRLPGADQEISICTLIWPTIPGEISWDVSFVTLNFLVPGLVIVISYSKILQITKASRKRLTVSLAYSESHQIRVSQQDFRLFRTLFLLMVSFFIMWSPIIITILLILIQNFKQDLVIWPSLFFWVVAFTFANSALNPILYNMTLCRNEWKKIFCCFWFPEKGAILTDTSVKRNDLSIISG

[6] = biological target: T4, Free fatty acid receptor 2 (Homo sapiens, UniProt O15552); experiment: Agonist activity at human FFA2 receptor expressed in CHO cells assessed as increase in intracellular calcium flux by Fluo-8 dye based FLIPR assay; type: functional, cell-based; outline: as §2
T4 sequence (O15552 whole entry): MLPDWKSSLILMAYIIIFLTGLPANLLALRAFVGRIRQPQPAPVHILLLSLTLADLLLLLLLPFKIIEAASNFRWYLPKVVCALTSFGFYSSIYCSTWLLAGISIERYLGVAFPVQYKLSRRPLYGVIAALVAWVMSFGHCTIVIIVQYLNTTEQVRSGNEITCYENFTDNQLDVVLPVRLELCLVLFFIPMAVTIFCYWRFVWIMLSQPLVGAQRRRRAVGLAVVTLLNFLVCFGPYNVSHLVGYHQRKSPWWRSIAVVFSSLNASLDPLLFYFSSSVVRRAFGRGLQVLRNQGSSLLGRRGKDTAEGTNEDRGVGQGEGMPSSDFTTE

[7] = Intrinsic clearance in Balb/c mouse liver microsomes at 2 uM in presence of NADPH by HPLC-MS analysis; type: ADME, microsome; outline: as §1
[8] = Apparent permeability from apical to basolateral direction in human Caco2 cells at 10 uM after 2 hrs by HPLC-MS analysis; type: ADME, cell-based; conditions: Caco-2
Outline: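 Caco-2 cells were grown to 70–80% confluence, then seeded at 1x10⁵ cells/well on 24-well semipermeable inserts and washed twice with PBS. Compound was 10 μM in HBSS with 5,6 mM glucose and 10 mM HEPES, pH 7.4, applied apically in duplicate for 2 h at 37 °C. Receiver concentrations were measured by HPLC-MS, and Papp was computed from acceptor volume, insert area, time and acceptor/initial donor concentration.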

[9] = Kinetic aqueous solubility of the compound in PBS buffer […] at pH 7.4 by UV-Visible spectrophotometric analysis; type: physicochemical; conditions: read-out: Kinetic_solubility
Outline: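 Kinetic solubility: a 40 mM DMSO stock was diluted to a nominal 800 μM in duplicate in PBS (138 mM NaCl, 2.7 mM KCl, 10 mM K-phosphate, pH 7.4, 2% final DMSO). Samples were shaken 2 h at 25°C and then filtered. Filtrates were diluted 2-fold in methanol and quantified by UV scan (200-550 nm) against 0, 200 and 400 μM calibrants in 50% methanol/PBS. Values average n = 4.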

T1 sequence (O14842 whole entry): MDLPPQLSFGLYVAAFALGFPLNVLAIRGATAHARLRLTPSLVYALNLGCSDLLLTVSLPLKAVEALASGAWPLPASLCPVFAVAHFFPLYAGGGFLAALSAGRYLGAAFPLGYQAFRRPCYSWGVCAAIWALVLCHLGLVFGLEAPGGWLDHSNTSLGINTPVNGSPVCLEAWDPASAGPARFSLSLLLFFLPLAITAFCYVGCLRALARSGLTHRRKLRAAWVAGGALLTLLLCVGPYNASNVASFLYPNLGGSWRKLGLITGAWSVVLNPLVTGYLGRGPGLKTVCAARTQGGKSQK

%max [1] [%]	EC50 [2] [nM]	SMILES	also measured
48.5	6100	O=C(O)CCc1ccc(OCc2ccc(CN3CCC4(CC3)CC(CCOc3ccncc3)CCO4)cc2)cc1 (stereo not given)	–
100	260	Cc1cccc(OCCC2CCOC3(CCN(Cc4ccc(COc5ccc(CCC(=O)O)cc5)cc4)CC3)C2)n1.Cl.Cl (stereo not given)	half-life at 2 µM [3]: 22.9 min; EC50 [4]: > 10000 nM; EC50 [5]: > 10000 nM; EC50 [6]: > 10000 nM; CL int at 2 µM [7]: 72.8 µL/min/mg; Papp A→B at 2 h, 10 µM [8]: 7.3 ×10⁻⁶ cm/s; solubility kinetic [9]: 228 µM
79.2	33500	O=C(O)CCc1ccc(OCc2ccc(CN3CCC4(CC3)CC(CCOc3ccc(C(F)(F)F)cn3)CCO4)cc2)cc1 (stereo not given)	–
61.7	2560	O=C(O)CCc1ccc(OCc2ccc(CN3CCC4(CC3)CC(CCOc3cccnc3)CCO4)cc2)cc1 (stereo not given)	–
83.4	2360	O=C(O)CCc1ccc(OCc2ccc(CN3CCC4(CC3)CC(CCOc3ccc5ccccc5n3)CCO4)cc2)cc1 (stereo not given)	–
–	> 20000	O=C(O)CCc1ccc(OCc2ccc(CN3CCC4(CCCCO4)CC3)cc2)cc1	–

More lines, now with the values behind:

SMILES	%max [1] [%]	EC50 [2] [nM]	also measured
O=C(O)CCc1ccc(OCc2ccc(CN3CCC4(CC3)CC(Oc3ccccn3)CCO4)cc2)cc1 (stereo not given)	–	900	–
O=C(O)CCc1ccc(OCc2ccc(CN3CCC4(CC3)CC(CCOc3cnccn3)CCO4)cc2)cc1 (stereo not given)	83.5	1480	–
O=C(O)CCc1ccc(OCc2ccc(CN3CCC4(CC3)CC(CCOc3ncccn3)CCO4)cc2)cc1 (stereo not given)	54.5	3870	–
O=C(O)CCc1ccc(OCc2ccc(CN3CCC4(CC3)CC(CCOc3ncnc5c3CCC5)CCO4)cc2)cc1 (stereo not given)	78.4	1260	–
Cc1ccnc(OCCC2CCOC3(CCN(Cc4ccc(COc5ccc(CCC(=O)O)cc5)cc4)CC3)C2)c1 (stereo not given)	110	1110	–
Cc1nccnc1OCCC1CCOC2(CCN(Cc3ccc(COc4ccc(CCC(=O)O)cc4)cc3)CC2)C1 (stereo not given)	105	1270	–
O=C(O)CCc1ccc(OCc2ccc(CN3CCC4(CC3)CC(CCOc3nc(C5CC5)nc5c3CCC5)CCO4)cc2)cc1 (stereo not given)	60.5	1210	–
O=C(O)CCc1ccc(OCc2ccc(CN3CCC4(CC3)CC(CCOc3ccc(F)cc3)CCO4)cc2)cc1 (stereo not given)	55	2060	–
Cc1cnc(C)c(OCCC2CCOC3(CCN(Cc4ccc(COc5ccc(CCC(=O)O)cc5)cc4)CC3)C2)n1 (stereo not given)	80.2	1140	–
